Laboratory results taken from ChEMBL document CHEMBL5104177, “Discovery and Crystallographic Studies of Trisubstituted Piperazine Derivatives as Non-Covalent SARS-CoV-2 Main Protease Inhibitors with High Target Specificity and Low Toxicity” (J Med Chem, 2022).
≈ marks a conversion by molar mass, not a printed value.

What was measured:
[1] = system: SARS-CoV-2; assay: Antiviral activity against SARS-CoV-2 infected in Vero E6 cells assessed as inhibition of viral replication incubated for 25 to 26 hrs by EliSpot reader based analysis; type: functional, organism-based; conditions: Severe acute respiratory syndrome coronavirus 2, Vero C1008
In short: (§1)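 Antiviral assay in SARS-CoV-2-infected Vero E6 cells, with remdesivir and GC-376 as positive controls, n = 3 biological replicates, SD reported. The potency index is EC50(remdesivir)/EC50(test compound), both measured in this assay.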

[2] = Inhibition of SARS-CoV-1 main protease; set-up: species or system Severe acute respiratory syndrome-related coronavirus
In short: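 SARS-CoV-1 Mpro inhibition tested in addition to SARS-CoV-2 Mpro. Values are mean ± SD of three independent experiments.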

[3] = biological target: Replicase polyprotein 1ab (Severe acute respiratory syndrome coronavirus 2, UniProt P0DTD1); assay: Inhibition of SARS-CoV-2 main protease using MCA-AVLQSGFR-Lys(Dnp)-Lys-NH2 as fluorescent substrate preincubated for 10 mins followed by substrate addition and measured every 10 sec for 10 mins by FRET assay
[4] = Cytotoxicity against African green monkey Vero E6 cells assessed as reduction in cell viability incubated for 26 hrs by celltiter 96 aqueous non-radioactive cell proliferation assay; type: toxicity, cell-based, Vero C1008; conditions: chlorocebus sabaeus
In short: (§2)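 Cytotoxicity measured in Vero E6 cells run in parallel with the antiviral assay, n = 3 biological replicates, SD reported.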

[5] = biological target: T1, Cathepsin F (Homo sapiens, UniProt Q9UBX1); assay: Inhibition of human Cathepsin F using Z-Phe-Arg-AMC as fluorogenic substrate incubated for 60 mins by FRET assay
T1 sequence (Q9UBX1 whole entry): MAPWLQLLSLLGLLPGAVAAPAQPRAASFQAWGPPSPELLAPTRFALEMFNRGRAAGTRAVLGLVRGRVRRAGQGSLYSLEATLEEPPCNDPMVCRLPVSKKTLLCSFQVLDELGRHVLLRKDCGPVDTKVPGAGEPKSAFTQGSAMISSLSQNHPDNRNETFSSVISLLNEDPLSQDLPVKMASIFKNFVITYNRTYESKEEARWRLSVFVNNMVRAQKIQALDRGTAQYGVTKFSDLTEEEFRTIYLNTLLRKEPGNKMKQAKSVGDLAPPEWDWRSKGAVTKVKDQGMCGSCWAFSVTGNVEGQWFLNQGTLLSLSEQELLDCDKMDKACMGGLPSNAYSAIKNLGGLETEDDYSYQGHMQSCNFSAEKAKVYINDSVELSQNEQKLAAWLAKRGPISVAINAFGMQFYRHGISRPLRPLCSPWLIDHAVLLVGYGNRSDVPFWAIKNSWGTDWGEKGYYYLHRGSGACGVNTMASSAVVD

[6] = system: SARS-CoV-2; assay: Potency index, ratio of remdesivir EC50 to test compound EC50 for Antiviral activity against SARS-CoV-2 infected in Vero E6 cells assessed as inhibition of viral replication incubated for 25 to 26 hrs by EliSpot reader based analysis; type: functional, Severe acute respiratory syndrome coronavirus 2; in short: as §1
[7] = biological target: T2, Cathepsin K (Homo sapiens, UniProt P43235); assay: Inhibition of human Cathepsin K using Ac-LR-AMC as fluorogenic substrate incubated for 60 mins by FRET assay
T2 sequence (P43235 whole entry): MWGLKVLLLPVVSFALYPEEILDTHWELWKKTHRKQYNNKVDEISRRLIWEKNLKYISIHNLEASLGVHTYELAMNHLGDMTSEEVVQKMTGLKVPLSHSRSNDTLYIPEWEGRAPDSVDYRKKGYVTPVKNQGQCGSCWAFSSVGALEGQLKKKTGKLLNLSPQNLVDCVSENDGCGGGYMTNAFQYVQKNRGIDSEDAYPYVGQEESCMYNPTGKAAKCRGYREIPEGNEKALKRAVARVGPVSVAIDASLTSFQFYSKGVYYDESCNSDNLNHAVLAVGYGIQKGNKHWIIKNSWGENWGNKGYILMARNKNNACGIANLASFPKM

[8] = biological target: Cathepsin B (Homo sapiens, UniProt P07858); assay: Inhibition of human Cathepsin B using Z-Leu-Arg-AMC as fluorogenic substrate incubated for 60 mins by FRET assay
[9] = biological target: Procathepsin L (Homo sapiens, UniProt P07711); assay: Inhibition of human Cathepsin L using Z-Leu-Arg-AMC as fluorogenic substrate incubated for 60 mins by FRET assay
[10] = biological target: T3, Caspase-3 (Homo sapiens, UniProt P42574); assay: Inhibition of human caspase-3 using Ac-Asp-Glu-Val-Asp-pNA as substrate incubated for 60 mins by FRET assay
T3 sequence (P42574 whole entry): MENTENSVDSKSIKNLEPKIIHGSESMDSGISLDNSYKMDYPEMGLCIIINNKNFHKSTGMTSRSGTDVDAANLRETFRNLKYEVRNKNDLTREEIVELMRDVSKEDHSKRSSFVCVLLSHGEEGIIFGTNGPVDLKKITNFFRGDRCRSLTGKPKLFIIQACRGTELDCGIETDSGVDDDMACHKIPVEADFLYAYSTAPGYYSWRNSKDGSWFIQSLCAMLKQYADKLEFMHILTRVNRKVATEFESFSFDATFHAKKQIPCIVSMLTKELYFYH

[11] = MRT (0 to infinity) in Sprague-Dawley rat at 10 mg/kg, po measured upto 24 hrs by LC-MS/MS analysis; type: ADME, organism-based; conditions: in vivo
In short: (§3)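 Single-dose pharmacokinetics in Sprague–Dawley rats: 2 mg/kg given i.v. or 10 mg/kg given orally, in separate arms. Plasma parameters were derived for each route. Oral bioavailability (F) was obtained from the two arms. Values are mean ± SD, n = 3.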

[12] = Tmax in Sprague-Dawley rat at 10 mg/kg, po measured upto 24 hrs by LC-MS/MS analysis; type: ADME, organism-based; conditions: in vivo; in short: as §3
[13] = Half life in Sprague-Dawley rat at 2 mg/kg, iv measured upto 24 hrs by LC-MS/MS analysis; type: ADME, organism-based; conditions: in vivo; in short: as §3
[14] = AUC (0 to t) in Sprague-Dawley rat at 10 mg/kg, po measured upto 24 hrs by LC-MS/MS analysis; type: ADME, organism-based; set-up: dose 10 mg/kg, time < 24 hrs, route po; conditions: in vivo; in short: as §3
[15] = MRT (0 to infinity) in Sprague-Dawley rat at 2 mg/kg, iv measured upto 24 hrs by LC-MS/MS analysis; type: ADME, organism-based; conditions: in vivo; in short: as §3
[16] = AUC (0 to t) in Sprague-Dawley rat at 2 mg/kg, iv measured upto 24 hrs by LC-MS/MS analysis; type: ADME, organism-based; set-up: dose 2 mg/kg, time < 24 hrs, route iv; conditions: in vivo
[17] = Cmax in Sprague-Dawley rat at 10 mg/kg, po measured upto 24 hrs by LC-MS/MS analysis; type: ADME, organism-based; set-up: time < 24 hrs, dose 10 mg/kg, route po; conditions: in vivo; in short: as §3
[18] = Clearance in Sprague-Dawley rat at 2 mg/kg, iv measured upto 24 hrs by LC-MS/MS analysis; type: ADME, organism-based; conditions: in vivo; in short: as §3
[19] = Microsomal stability in human liver microsomes assessed as intrinsic clearance at 1 uM preincubated for 10 mins followed by NADPH addition and measured upto 60 mins by LC-MS/MS analysis; type: ADME, Microsome; conditions: time < 70 min, read-out: CLH
[20] = C0 in Sprague-Dawley rat at 2 mg/kg, iv measured upto 24 hrs by LC-MS/MS analysis; type: ADME, organism-based; conditions: in vivo; in short: as §3
[21] = Tmax in Sprague-Dawley rat at 2 mg/kg, iv measured upto 24 hrs by LC-MS/MS analysis; type: ADME, organism-based; conditions: in vivo; in short: as §3
[22] = AUC (0 to infinity) in Sprague-Dawley rat at 2 mg/kg, iv measured upto 24 hrs by LC-MS/MS analysis; type: ADME, organism-based; set-up: dose 2 mg/kg, time < 24 hrs, route iv; conditions: in vivo
[23] = Oral bioavailability in Sprague-Dawley rat at 10 mg/kg measured upto 24 hrs by LC-MS/MS analysis; type: ADME, organism-based; conditions: in vivo; in short: as §3
[24] = AUC (0 to infinity) in Sprague-Dawley rat at 10 mg/kg, po measured upto 24 hrs by LC-MS/MS analysis; type: ADME, organism-based; set-up: dose 10 mg/kg, time < 24 hrs, route po; conditions: in vivo; in short: as §3
[25] = Kinetic solubility of the compound at pH 7.3; type: physicochemical; conditions: buffer, read-out: Kinetic_solubility
In short: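 Kinetic solubility measured in phosphate buffer at pH 7.3.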

[26] = Half life in Sprague-Dawley rat at 10 mg/kg, po measured upto 24 hrs by LC-MS/MS analysis; type: ADME, organism-based; conditions: in vivo; in short: as §3
[27] = Cmax in Sprague-Dawley rat at 2 mg/kg, iv measured upto 24 hrs by LC-MS/MS analysis; type: ADME, organism-based; set-up: dose 2 mg/kg, time < 24 hrs, route iv; conditions: in vivo; in short: as §3
[28] = Cytotoxicity against African green monkey Vero E6 cells assessed as reduction in cell viability; type: toxicity, cell-based; conditions: chlorocebus sabaeus; in short: as §2

Procathepsin L, sequence (P07711 whole entry): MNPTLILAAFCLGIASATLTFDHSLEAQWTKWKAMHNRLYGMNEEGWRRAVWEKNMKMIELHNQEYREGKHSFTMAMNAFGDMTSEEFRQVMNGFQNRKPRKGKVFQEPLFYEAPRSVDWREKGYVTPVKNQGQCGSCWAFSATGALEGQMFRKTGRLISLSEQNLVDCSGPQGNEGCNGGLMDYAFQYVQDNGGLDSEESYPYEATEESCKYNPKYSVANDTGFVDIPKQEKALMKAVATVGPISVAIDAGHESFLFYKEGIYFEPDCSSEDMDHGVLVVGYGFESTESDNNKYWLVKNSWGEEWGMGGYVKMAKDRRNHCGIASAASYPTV

Compound: O=C(NCc1ccco1)[C@@H]1CN(C(=O)c2cc(=O)[nH]c(=O)[nH]2)CCN1c1ccc(Cl)c(Cl)c1
- IC50 [1]: > 50000 nM
- IC50 [2]: 1000 nM
- IC50 [3]: 0.35 nM
- CC50 at 26 h [4]: > 100000 nM

Compound: CC(C)C[C@H](NC(=O)OCc1ccccc1)C(=O)N[C@@H](C[C@@H]1CCNC1=O)C(O)S(=O)(=O)O (stereo partly specified)
- IC50 [1]: 200 nM
- IC50 [5]: 74 nM

Compound: O=C(NCc1cccs1)[C@@H]1CN(C(=O)c2cc(=O)[nH]c(=O)[nH]2)CCN1c1ccc(Cl)c(Cl)c1 (racemic)
- IC50 [1]: > 50000 nM
- IC50 [2]: 1090 nM
- IC50 [3]: 0.4 nM
- CC50 at 26 h [4]: > 100000 nM

Compound: O=C(NCc1ccco1)[C@H]1CN(C(=O)c2cc(=O)[nH]c(=O)[nH]2)CCN1c1ccc(Cl)c(Cl)c1
- IC50 [3]: 2.98 nM

Compound: O=C(NCc1ccco1)C1CN(C(=O)c2cc(=O)[nH]c(=O)[nH]2)CCN1c1ccc(Cl)c(Cl)c1 (racemic)
- IC50 [3]: 0.79 nM

Compound: O=C(NCc1ccco1)C1CN(C(=O)c2cc(=O)[nH]c(=O)[nH]2)CCN1Cc1ccc(Cl)cc1Cl (stereo unspecified)
- IC50 [3]: 0.59 nM

Compound: Cn1cnc(Cn2c(=O)[nH]/c(=N\c3cc4cn(C)nc4cc3Cl)n(Cc3cc(F)c(F)cc3F)c2=O)n1
- IC50 [1]: 370 nM
- CC50 at 26 h [4]: > 100000 nM

Compound: CCC(CC)COC(=O)[C@H](C)N[P@](=O)(OC[C@H]1O[C@@](C#N)(c2ccc3c(N)ncnn23)[C@H](O)[C@@H]1O)Oc1ccccc1
- IC50 [1]: 2800 nM

Compound: O=C(NCc1cccs1)C1CN(C(=O)c2cc(=O)[nH]c(=O)[nH]2)CCN1c1ccc(Cl)c(Cl)c1 (racemic)
- IC50 [3]: 0.61 nM

Compound: O=C(NCc1ccco1)[C@@H]1CN(C(=O)c2cc(=O)[nH]c(=O)[nH]2)CCN1Cc1ccc(Cl)cc1Cl
- IC50 [2]: 1650 nM
- IC50 [3]: 0.48 nM

Compound: O=C(NCc1cccs1)[C@@H]1CN(C(=O)c2cncc3ccccc23)CCN1c1ccc(Cl)c(Cl)c1
- IC50 [1]: 1000 nM
- Ratio [6]: 2.8
- IC50 [7]: 50000 nM
- IC50 [5]: 50000 nM
- IC50 [8]: 50000 nM
- IC50 [3]: 0.44 nM
- IC50 [9]: 50000 nM
- IC50 [10]: 50000 nM
- CC50 at 26 h [4]: > 100000 nM

Compound: O=C(c1cc(=O)[nH]c(=O)[nH]1)N1CCN(c2ccc(Cl)c(Cl)c2)CC1
- IC50 [1]: > 50000 nM
- CC50 at 26 h [4]: > 100000 nM

Compound: O=C(NCc1cccs1)[C@@H]1CN(C(=O)c2cccnc2)CCN1c1ccc(Cl)c(Cl)c1
- MRT inf [11]: 147 min
- Tmax [12]: 30 min
- IC50 [1]: 1100 nM
- half-life [13]: 21.6 min
- AUC(0-t) at 24 h [14]: 235 ng·h/mL
- MRT inf [15]: 24 min
- IC50 [7]: 50000 nM
- AUC(0-t) at 24 h [16]: 627 ng·h/mL
- Cmax [17]: 74.6 ng/mL
- IC50 [5]: 50000 nM
- clearance [18]: 52.3 mL/min/kg
- IC50 [8]: 50000 nM
- CLint scaled at 1 µM [19]: 994 mL/min/kg
- C0 at 24 h [20]: 1760 ng/mL
- IC50 [2]: 4610 nM
- Tmax [21]: 4.8 min
- AUC [22]: 637 ng·h/mL
- F [23]: 72%
- IC50 [3]: 0.4 nM
- IC50 [9]: 50000 nM
- AUC [24]: 230 ng·h/mL
- IC50 [10]: 50000 nM
- CC50 at 26 h [4]: > 100000 nM
- solubility kinetic [25]: 4.1 µg/mL (≈ 8.62 µM)
- half-life [26]: 104 min
- Cmax [27]: 1310 ng/mL

Compound: O=c1[nH]cc(-c2cc(-c3cc(Cl)cc(OCc4ccccc4Cl)c3)c(=O)n(-c3cccnc3)c2)c(=O)[nH]1
- CC50 [28]: 1700 nM

Compound: O=C(NCc1cccs1)[C@@H]1CN(C(=O)c2cc(=O)[nH]c(=O)[nH]2)CCN1Cc1ccc(Cl)cc1Cl
- IC50 [1]: > 50000 nM
- IC50 [2]: 1290 nM
- IC50 [3]: 0.44 nM
- CC50 at 26 h [4]: > 100000 nM
